The results in this text go back to ChEMBL document CHEMBL3774355, “Quinoxalinone (Part II). Discovery of (Z)-3-(2-(pyridin-4-yl)vinyl)quinoxalinone derivates as potent VEGFR-2 kinase inhibitors” (Bioorg Med Chem, 2016).

In assay [1] the test system is MCF7. In words: Cytotoxicity against human MCF7 cells assessed as growth inhibition after 24 hrs by MTT assay. In kind it is functional, cell-based. The settings on record: MCF7, 24 h. A digest of the protocol: (§1)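 Cells seeded at 8000/well in RPMI-1640 with 10% heat-inactivated FBS and left to adhere 10 h. Compound then added in RPMI-1640 with 1% FBS and 0.1% DMSO for 24 h at 37 °C. MTT added for 4 h, formazan dissolved in DMSO, OD read at 590 nm. Inhibition calculated relative to control and zero-setting wells; IC50 derived from inhibition ratios; two experiments in triplicate.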
For orientation: Tetrazolium dyes change colour on reduction, which living cells bring about.

Assay [2] can be described thus: Cytotoxicity against human 3AO cells assessed as growth inhibition after 24 hrs by MTT assay. Format: functional, cell-based. A digest of the protocol:
as §1

Assay [3] is described as follows: Cytotoxicity against human PC3 cells assessed as growth inhibition after 24 hrs by MTT assay. In kind it is functional, cell-based. The settings on record: PC-3, 24 h. The procedure, abridged:
as §1

The subject of assay [4] is K562. Nature of the assay: Cytotoxicity against human K562 cells assessed as growth inhibition after 24 hrs by MTT assay. In kind it is functional, cell-based. The settings on record: K562, 24 h. A digest of the protocol: as §1
Assay [5] relates to HeLa. Nature of the assay: Cytotoxicity against human HeLa cells assessed as growth inhibition after 24 hrs by MTT assay. In kind it is functional, cell-based. A digest of the protocol:
as §1

A short description of assay [6]: Cytotoxicity against human BEAS2B cells assessed as growth inhibition after 24 hrs by MTT assay. The settings on record: BEAS-2B. Format: cell-based. The procedure, abridged: as §1
In assay [7] the test system is HUVEC. Nature of the assay: Antiangiogenic activity against HUVEC cells assessed as inhibition of VEGF-induced tube formation after 8 hrs by microscopic analysis. The settings on record: Homo sapiens. In kind it is functional, cell-based. A digest of the protocol:
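HUVECs trypsinized and seeded on Matrigel (polymerized 1 h, 37 °C) at 10^5 cells/well, incubated with compound at 0.1, 1 and 10 µg/mL for 8 h at 37 °C in CO2 until tube networks formed; Pazopanib as positive control. Morphology imaged in five random fields per well; experiment repeated 3 times.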

Assay [8] is filed under the species Danio rerio. In words: Antiangiogenic activity against transgenic zebra fish embryos expressing green fluorescence protein assessed as inhibition of intersegmental vessel formation at 10 to 100 uM after 24 hrs by confocal fluorescence microscopy. Format: functional, organism-based. The procedure, abridged:
(§2)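 Tg(flk1:GFP) embryos, dechorionated one day post-fertilization, 10 per well in 3 mL assay solution with 0.1% PTU added; compounds at 10, 50, 100 µM, 0.2% DMSO as vehicle control, vatalanib as positive control; 28 °C. ISV formation scored by confocal microscopy (50- and 100-fold) after 24 h treatment; repeated at least three times.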

Assay [9] addresses Fibroblast growth factor receptor 1 (Homo sapiens) (UniProt P11362). Nature of the assay: Inhibition of human recombinant FGFR1 at 1 uM after 50 mins by microtiter plate based luciferase reporter gene assay. (In general: Reporter assays use an easily measured gene product as a stand-in for the process of interest.)
Assay [10] has as its target Vascular endothelial growth factor receptor 2 (Homo sapiens) (UniProt P35968). The settings on record: at 1 µM.
The species named for assay [11] is Danio rerio. Nature of the assay: Antiangiogenic activity against transgenic zebra fish embryos expressing green fluorescence protein assessed as inhibition of intersegmental vessel formation at 100 uM after 24 hrs by confocal fluorescence microscopy. Format: functional, organism-based. The procedure, abridged: as §2

Active and inactive are the calls of the source. The calls are words filed in the database; no cut-off is given here.

Chain of Vascular endothelial growth factor receptor 2 (Homo sapiens) (P35968 whole entry): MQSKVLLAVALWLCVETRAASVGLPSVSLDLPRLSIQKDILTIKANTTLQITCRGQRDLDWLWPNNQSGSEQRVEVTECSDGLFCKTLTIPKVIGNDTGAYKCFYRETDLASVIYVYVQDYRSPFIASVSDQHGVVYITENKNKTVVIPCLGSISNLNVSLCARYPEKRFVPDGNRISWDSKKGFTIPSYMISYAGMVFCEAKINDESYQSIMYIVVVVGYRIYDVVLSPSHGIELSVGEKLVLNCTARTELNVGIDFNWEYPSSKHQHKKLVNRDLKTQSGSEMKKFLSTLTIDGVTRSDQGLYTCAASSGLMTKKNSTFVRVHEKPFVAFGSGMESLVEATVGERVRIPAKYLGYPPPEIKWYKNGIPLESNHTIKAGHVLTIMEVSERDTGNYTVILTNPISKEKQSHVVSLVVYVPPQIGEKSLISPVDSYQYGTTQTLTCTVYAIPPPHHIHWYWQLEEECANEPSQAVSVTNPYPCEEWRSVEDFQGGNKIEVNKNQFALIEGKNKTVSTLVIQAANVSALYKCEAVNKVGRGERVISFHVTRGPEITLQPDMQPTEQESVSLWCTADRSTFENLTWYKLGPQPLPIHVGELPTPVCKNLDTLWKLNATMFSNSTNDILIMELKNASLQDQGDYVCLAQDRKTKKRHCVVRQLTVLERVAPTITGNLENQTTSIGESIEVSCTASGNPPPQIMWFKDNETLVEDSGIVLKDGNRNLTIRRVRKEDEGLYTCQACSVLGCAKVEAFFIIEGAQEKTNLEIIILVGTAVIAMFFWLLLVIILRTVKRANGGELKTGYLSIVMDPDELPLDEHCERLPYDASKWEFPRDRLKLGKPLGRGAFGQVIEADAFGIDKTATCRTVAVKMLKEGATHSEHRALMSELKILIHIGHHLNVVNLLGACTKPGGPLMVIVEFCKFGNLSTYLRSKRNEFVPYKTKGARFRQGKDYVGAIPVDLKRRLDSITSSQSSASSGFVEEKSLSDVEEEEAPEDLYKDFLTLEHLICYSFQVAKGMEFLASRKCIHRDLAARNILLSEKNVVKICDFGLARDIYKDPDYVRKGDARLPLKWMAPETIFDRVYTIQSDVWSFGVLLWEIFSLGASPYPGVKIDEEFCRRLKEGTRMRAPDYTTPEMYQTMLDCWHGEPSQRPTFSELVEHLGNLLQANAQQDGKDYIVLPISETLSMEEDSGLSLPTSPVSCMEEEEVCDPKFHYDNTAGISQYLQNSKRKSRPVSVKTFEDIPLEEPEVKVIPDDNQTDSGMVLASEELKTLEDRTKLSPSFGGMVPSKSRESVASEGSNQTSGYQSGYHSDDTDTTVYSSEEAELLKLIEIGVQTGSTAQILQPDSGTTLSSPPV
Chain of Fibroblast growth factor receptor 1 (Homo sapiens) (P11362 22-822 limits assumed): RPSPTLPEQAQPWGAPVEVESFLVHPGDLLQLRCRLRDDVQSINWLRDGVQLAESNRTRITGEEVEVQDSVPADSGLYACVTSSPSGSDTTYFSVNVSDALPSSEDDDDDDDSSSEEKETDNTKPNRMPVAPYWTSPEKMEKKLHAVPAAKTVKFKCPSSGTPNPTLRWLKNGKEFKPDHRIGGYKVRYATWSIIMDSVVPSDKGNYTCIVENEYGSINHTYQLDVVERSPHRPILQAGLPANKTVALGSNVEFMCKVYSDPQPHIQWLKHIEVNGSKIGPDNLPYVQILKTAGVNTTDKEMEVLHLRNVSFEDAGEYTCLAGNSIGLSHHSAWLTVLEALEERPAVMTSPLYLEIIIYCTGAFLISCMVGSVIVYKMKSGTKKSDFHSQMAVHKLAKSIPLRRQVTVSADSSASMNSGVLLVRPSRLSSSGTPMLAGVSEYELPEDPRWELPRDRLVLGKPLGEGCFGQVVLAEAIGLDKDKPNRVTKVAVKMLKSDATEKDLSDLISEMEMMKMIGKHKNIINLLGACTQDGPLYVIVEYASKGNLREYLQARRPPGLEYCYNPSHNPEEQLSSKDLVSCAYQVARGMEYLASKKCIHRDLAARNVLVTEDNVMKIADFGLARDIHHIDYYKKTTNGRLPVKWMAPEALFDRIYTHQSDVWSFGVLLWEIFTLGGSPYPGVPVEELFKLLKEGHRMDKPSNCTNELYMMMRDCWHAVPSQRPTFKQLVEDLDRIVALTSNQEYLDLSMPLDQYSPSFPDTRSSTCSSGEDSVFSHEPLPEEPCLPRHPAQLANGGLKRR

As for `Cc1ccc(Nc2nccc(N(C)c3ccc4c(C)n(C)nc4c3)n2)cc1S(N)(=O)=O` [PAZOPANIB], the IC50 in assay [1] was 76.8 µM; in assay [2], 50.2 µM; in assay [3], greater than 100 µM; in [4], 89.3 µM; in assay [5], greater than 100 µM; in assay [6] it was greater than 100 µM.

`Cc1ccc(NC(=O)COc2nc3ccccc3nc2/C=C\c2ccncc2)cc1`: the IC50 in assay [1] is 60.2 µM; in [2] it was greater than 100 µM; in assay [3] it was greater than 100 µM; in assay [4] it was greater than 100 µM; in assay [5] it was greater than 100 µM; in assay [6] it was greater than 100 µM.

`COc1ccc(NC(=O)Cn2c(=O)c(/C=C\c3ccncc3)nc3ccccc32)cc1OC`: the IC50 in assay [1] was greater than 100 µM; in assay [2] it was greater than 100 µM; in assay [3], greater than 100 µM; in assay [4], 55.2 µM; in [5] it was greater than 100 µM; in [6], greater than 100 µM.

In the case of `Cc1ccc(NC(=O)COc2nc3ccccc3nc2C)cc1`, the IC50 was greater than 100 µM in assay [1]; greater than 100 µM in assay [2]; greater than 100 µM in assay [3]; greater than 100 µM in [4]; 74.6 µM in assay [5]; greater than 100 µM in assay [6].

Regarding `Cc1nc2ccccc2n(Cc2ccc(NC(=O)c3ccc(Cl)cc3)cc2)c1=O`, the IC50 in [1] is 47.6 µM; in assay [2] it was greater than 100 µM; in assay [3] it was 39.6 µM; in [4] it was greater than 100 µM; in assay [5], greater than 100 µM; in [6], greater than 100 µM.

Consider `COc1cc2nc(/C=C\c3ccncc3)c(=O)n(CC(=O)Nc3ccccc3)c2cc1OC`, for which the IC50 was greater than 100 µM in assay [1]; 55.6 µM in assay [2]; greater than 100 µM in [3]; greater than 100 µM in [4]; greater than 100 µM in assay [5]; greater than 100 µM in assay [6].

Consider `Cc1ccc(C(=O)Nc2ccc(Cn3c(=O)c(C)nc4ccccc43)cc2)cc1`, for which the IC50 in [1], in [2], in assay [3], in [4], in assay [5] and in assay [6] was greater than 100 µM throughout.

For the compound `Cc1nc2ccccc2nc1OCC(=O)Nc1ccc(Cl)cc1`, the IC50 in [1] was greater than 100 µM; in assay [2] it was greater than 100 µM; in assay [3], 68 µM; in assay [4] it was greater than 100 µM; in assay [5], greater than 100 µM; in assay [6], greater than 100 µM.

With `O=C(Cn1c(=O)c(/C=C\c2ccncc2)nc2ccccc21)Nc1ccc(Cl)c(Cl)c1`, the IC50 in [1] is 47.6 µM; in [2], greater than 100 µM; in assay [3] it was greater than 100 µM; in assay [4] it was greater than 100 µM; in assay [5] it was greater than 100 µM; in [6], greater than 100 µM. The inhibition result was “Dose-dependent effect” in assay [7], “Dose-dependent effect” in [8], 8% in assay [9] and 56% in [10].

Turning to `O=C(Cn1c(=O)c(/C=C\c2ccncc2)nc2ccccc21)Nc1ccc(Cl)cc1`, the IC50 in [1] was greater than 100 µM; in assay [2], greater than 100 µM; in assay [3], greater than 100 µM; in [4], 50.4 µM; in assay [5], greater than 100 µM; in [6], greater than 100 µM. The inhibition entry in [7] is “Dose-dependent effect”; in [8] it was “Dose-dependent effect”; in assay [9] it was 5%; in [10], 44%.

`Cc1ccccc1NC(=O)Cn1c(=O)c(/C=C\c2ccncc2)nc2ccccc21`: the IC50 in assay [1] was greater than 100 µM; in [2], 69.7 µM; in assay [3] it was greater than 100 µM; in assay [4] it was greater than 100 µM; in assay [5], greater than 100 µM; in assay [6] it was greater than 100 µM.

For `O=C(Cn1c(=O)c(/C=C\c2ccncc2)nc2ccccc21)Nc1ccccc1`, the IC50 in [1] is greater than 100 µM; in assay [2], greater than 100 µM; in [3], greater than 100 µM; in assay [4], 55.5 µM; in [5] it was greater than 100 µM; in [6], greater than 100 µM.

Take `Cc1nc2ccccc2n(CC(=O)Nc2ccc(F)cc2)c1=O`: the IC50 in [1] is greater than 100 µM; in assay [2], greater than 100 µM; in [3], greater than 100 µM; in assay [4], greater than 100 µM; in assay [5], 55.5 µM; in assay [6] it was greater than 100 µM.

For `O=C(Cn1c(=O)c(/C=C\c2ccncc2)nc2ccccc21)Nc1ccc(F)cc1`, the IC50 in assay [1] is 49 µM; in assay [2] it was greater than 100 µM; in assay [3], 59.9 µM; in assay [4] it was greater than 100 µM; in [5] it was greater than 100 µM; in [6], greater than 100 µM. Besides, the inhibition entry in assay [7] was “Dose-dependent effect”; in assay [9] it was 2%; in assay [10], 6%. Besides, in assay [8], the inhibition result is “inactive”.

Regarding `O=C(COc1nc2ccccc2nc1/C=C\c1ccncc1)Nc1ccc(Cl)cc1`, the IC50 in [1] was greater than 100 µM; in assay [2], greater than 100 µM; in assay [3], greater than 100 µM; in assay [4] it was 49.9 µM; in assay [5], greater than 100 µM; in assay [6], greater than 100 µM. The inhibition result in assay [7] was “Dose-dependent effect”; in assay [9], 0%; in [10] it was 37%. Moreover, in assay [8], the inhibition entry is “Active”.

`Cc1nc2ccccc2n(CC(=O)Nc2ccc(Cl)cc2)c1=O`: the IC50 in assay [1] was greater than 100 µM; in assay [2], 40.2 µM; in [3] it was greater than 100 µM; in [4], greater than 100 µM; in [5] it was greater than 100 µM; in [6], greater than 100 µM. Besides, the inhibition entry in assay [7] was “Dose-dependent effect”; in assay [9], 0%; in [10] it was 19%. The inhibition entry in assay [11] is “Active”.

The IC50 is the concentration that gives 50% inhibition. One may read the inhibition as the percentage by which the read-out fell short of the control.
